Results gathered from unrelated publications.
Compare with care: the assays were run in different laboratories.
Target: NT-3 growth factor receptor (NTRK3, Homo sapiens, UniProt Q16288)

With `O=C(Nc1cnn2ccc(N3CCC[C@@H]3c3cc(F)ccc3F)nc12)N1CC[C@H](O)C1` the inhibition was 100% (enzyme activity, inhibitor, FRET; 1 µM).
For `O=C1Nc2ccc(Cl)cc2C1=Cc1cc(Cl)c(O)c(Cl)c1`, the remaining signal was 44.8% (cell-free assay; 0.5 µM).
With `O=C(Nc1cccc(C(=O)Nc2ccc3[nH]ncc3c2)c1)Nc1cccc(C(F)(F)F)c1` the inhibition was 26.6% (enzyme activity, inhibitor, FRET; 1 µM).
`Nc1ncnc2occ(-c3ccc(NC(=O)Nc4cc(C(F)(F)F)ccc4F)cc3)c12` has a remaining signal of 0.25% (cell-free assay; 20 µM).
`CS(=O)(=O)NCC[C@H](NC(=O)c1cncc2c1cnn2-c1ccc(F)cc1)c1ccnc(S(C)(=O)=O)c1` has a remaining binding of 100% (cell-free assay, competition with immobilised ligand; 1 µM).
With `O=C(Nc1cccc(C(=O)Nc2ccc3[nH]ncc3c2)c1)Nc1ccccc1C(F)(F)F` the inhibition was 23.7% (enzyme activity, inhibitor, FRET; 1 µM).
The remaining activity of `O=C(Nc1cnn(-c2csc(C(=O)NC3COC3)c2)c1)Nc1c(F)cccc1Cl` is reported as 38.6% (enzyme activity, inhibitor; 5 µM).
With `O=C(Nc1ccccc1)Nc1cccc(C(=O)Nc2ccc3[nH]ncc3c2)c1` the inhibition was 12.7% (enzyme activity, inhibitor, FRET; 1 µM).
For `Cc1c[nH]c2nccc(Oc3c(F)cc(Nc4cc(Cl)nc(N)n4)cc3F)c12`, the remaining binding was 86% (cell-free assay, competition with immobilised ligand; 0.1 µM).
`COc1cc(Cl)c(C(=O)N[C@@H](CN[C@H]2CC[C@@H](N)CC2)Cc2ccc(C#N)cc2)cc1-c1ccc(CN[C@H](C)c2ccc(C)cc2)o1` gave a remaining activity of 96% (enzyme activity, inhibitor; 1 µM).
For `CN(C)C(=O)Cn1cc(-c2nc([C@@](C)(c3ccc(-c4cnc(N)nc4)cc3)C3CC3)no2)cn1`, the remaining binding was 92% (cell-free assay, competition with immobilised ligand; 1 µM).
With `O=C1NC(=O)c2cc(Nc3ccc(F)cc3)c(Nc3ccc(F)cc3)cc21` the remaining signal was 95.6% (cell-free assay; 0.5 µM).
With `O=C(Nc1cnn(-c2csc(C(=O)NC3COC3)c2)c1)Nc1ccccc1Cl` the remaining activity was 64.3% (enzyme activity, inhibitor; 5 µM).
With `CC(C)(C)c1nc(-c2cccc(NS(=O)(=O)c3c(F)cccc3F)c2F)c(-c2ccnc(N)n2)s1` the remaining activity was 93% (enzyme activity, inhibitor, radiometric; 1 µM).
The inhibition of `O=C(Nc1ccc(C(F)(F)F)cc1)Nc1cccc(C(=O)Nc2ccc3[nH]nc(-c4ccccc4)c3c2)c1` is reported as 12.9% (enzyme activity, inhibitor, FRET; 1 µM).
`O=C(O)[C@H]1[C@H](Cn2nnc3ccccc3c2=O)CC[C@@H]1C(=O)c1ccc(OCCC2CCOCC2)cc1` has a remaining binding of 82% (cell-free assay, competition with immobilised ligand; 1 µM).
With `CN1CCN(c2ccc(C(=O)Nc3n[nH]c4ccc(Cc5cc(F)cc(F)c5)cc34)c(NC3CCOCC3)c2)CC1` the inhibition was 99.8% (enzyme activity, inhibitor, FRET; 1 µM).
`O=C(NC[C@@H]1[C@H]2CN(C(=O)OCc3cc(C(F)(F)F)cc(C(F)(F)F)c3)C[C@@H]12)c1ccc2[nH]nnc2c1` has a remaining binding of 91% (cell-free assay, competition with immobilised ligand; 1 µM).
The inhibition of `O=C(Nc1ccc(I)cc1)Nc1cccc(C(=O)Nc2ccc3[nH]ncc3c2)c1` is reported as 14.6% (enzyme activity, inhibitor, FRET; 1 µM).
`Cc1cnc(NC2CCOCC2)nc1-n1cnc(C(=O)NC(CN)c2cc(F)cc(Cl)c2)c1` (stereo not shown) has a remaining activity of 93% (enzyme activity, inhibitor, radiometric; 1 µM).
With `Clc1ccc(Nc2nnc(Cc3ccncc3)c3ccccc23)cc1` the remaining signal was 92.7% (cell-free assay; 0.5 µM).
The remaining binding of `Cc1c(NC(=O)c2cc(C(N)=O)nc3cc(F)ccc23)c(C(F)(F)F)nn1Cc1ccc(C(C)(C)C)cc1` is reported as 100% (cell-free assay, competition with immobilised ligand; 1 µM).
For `COc1cc2ncnc(Nc3ccc(F)c(Cl)c3)c2cc1OCCCN1CCOCC1`, the remaining signal was 103% (cell-free assay; 0.5 µM).
`NS(=O)(=O)c1cc(NC(=O)Cc2ccccc2)ccc1Oc1cccc(Cl)c1` has a remaining binding of 87% (cell-free assay, competition with immobilised ligand; 1 µM).
For `Cc1ccc(C(=O)Nc2ccc(CN3CCN(C)CC3)c(C(F)(F)F)c2)cc1C#Cc1cnc2cccnn12`, the remaining signal was 26% (cell-free assay; 23.5 nM).
